Data: ChEMBL document CHEMBL5724801, “EUbOPEN Chemogenomics Library - Multiplex” (2024)
Values joined by “and” are separate entries in the source; they are usually repeats but may differ in a detail not shown here. Identical values can stand only once.

Test system: Fibroblast
Assay: Multiplex assay against human fibroblast
Format: toxicity, cell-based
Summary of the method: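 Tubulin, mitochondrial-mass and membrane-permeability phenotypes are per cents of healthy-nucleus cells. Cells were gated by CellPathfinder machine learning into Hoechst high-intensity objects or normal cells, normal cells into healthy, pyknosed or fragmented nuclei, and pyknosed cells into mitotic or apoptotic. Before that, live cells stained at seeding with Hoechst33342, BioTracker Green Microtubule Cytoskeleton Dye, MitoTracker Red and Annexin V Alexa Fluor 680 were imaged on a CQ1 microscope at 37°C and 5% CO2 after compound addition.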

[1] = 12 h, 1 µM, compound concentration 1 uM
[2] = 12 h, 10 µM, compound concentration 10 uM
[3] = 24 h, 1 µM, compound concentration 1 uM
[4] = 24 h, 10 µM, compound concentration 10 uM
[5] = 48 h, 1 µM, compound concentration 1 uM
[6] = 48 h, 10 µM, compound concentration 10 uM

## COC[C@@H](c1ccc(C(F)(F)F)cc1)N1CCN(C2(C)CCN(C(=O)c3c(C)ncnc3C)CC2)C[C@@H]1C.O=C(O)/C=C\C(=O)O [VICRIVIROC MALEATE]
[1]
  Population Apoptotic (%): 36%
  Population Fragmented Nuclei (%): 23%
  Population Healthy Nuclei (%): 53% and 51%
  Population Hoechst High Intensity Objects (%): 4%
  Population Membrane Permeable-Phenotype (%): 2% and 5%
  Population Mitochondria Different-Phenotype (%): 11% and 13%
  Population Mitotic Cells (%): 63%
  Population Normal (%): 95%
  Population Pyknosed Nuclei (%): 22% and 25%
  Population Tubulin-Different-Phenotype (%): 16% and 41%
  Total Cell Count: 138 and 190
[2]
  Population Apoptotic (%): 58% and 33%
  Population Fragmented Nuclei (%): 26% and 48%
  Population Healthy Nuclei (%): 59% and 33%
  Population Hoechst High Intensity Objects (%): 17% and 20%
  Population Membrane Permeable-Phenotype (%): 2% and 12%
  Population Mitochondria Different-Phenotype (%): 4%
  Population Mitotic Cells (%): 41% and 66%
  Population Normal (%): 82% and 79%
  Population Pyknosed Nuclei (%): 14% and 18%
  Population Tubulin-Different-Phenotype (%): 45% and 67%
  Total Cell Count: 208 and 186
[3]
  Population Apoptotic (%): 66% and 30%
  Population Fragmented Nuclei (%): 21% and 28%
  Population Healthy Nuclei (%): 57% and 50%
  Population Hoechst High Intensity Objects (%): 3%
  Population Membrane Permeable-Phenotype (%): 1% and 8%
  Population Mitochondria Different-Phenotype (%): 7% and 20%
  Population Mitotic Cells (%): 33% and 69%
  Population Normal (%): 96%
  Population Pyknosed Nuclei (%): 20% and 21%
  Population Tubulin-Different-Phenotype (%): 18% and 41%
  Total Cell Count: 138 and 204
[4]
  Population Apoptotic (%): 73% and 42%
  Population Fragmented Nuclei (%): 23% and 46%
  Population Healthy Nuclei (%): 64% and 39%
  Population Hoechst High Intensity Objects (%): 12% and 21%
  Population Membrane Permeable-Phenotype (%): 0% and 8%
  Population Mitochondria Different-Phenotype (%): 5% and 12%
  Population Mitotic Cells (%): 26% and 57%
  Population Normal (%): 87% and 78%
  Population Pyknosed Nuclei (%): 11% and 14%
  Population Tubulin-Different-Phenotype (%): 42% and 60%
  Total Cell Count: 196 and 183
[5]
  Population Apoptotic (%): 59% and 53%
  Population Fragmented Nuclei (%): 21% and 33%
  Population Healthy Nuclei (%): 56% and 50%
  Population Hoechst High Intensity Objects (%): 3% and 5%
  Population Membrane Permeable-Phenotype (%): 0% and 9%
  Population Mitochondria Different-Phenotype (%): 7% and 19%
  Population Mitotic Cells (%): 40% and 46%
  Population Normal (%): 96% and 95%
  Population Pyknosed Nuclei (%): 21% and 15%
  Population Tubulin-Different-Phenotype (%): 34% and 58%
  Total Cell Count: 127 and 180
[6]
  Population Apoptotic (%): 73% and 53%
  Population Fragmented Nuclei (%): 23% and 54%
  Population Healthy Nuclei (%): 65% and 35%
  Population Hoechst High Intensity Objects (%): 14% and 20%
  Population Membrane Permeable-Phenotype (%): 0% and 9%
  Population Mitochondria Different-Phenotype (%): 5% and 10%
  Population Mitotic Cells (%): 26% and 46%
  Population Normal (%): 85% and 79%
  Population Pyknosed Nuclei (%): 10% and 9%
  Population Tubulin-Different-Phenotype (%): 48% and 61%
  Total Cell Count: 206 and 193

## O=C(NCCNCC(O)COc1ccc(O)cc1)N1CCOCC1.O=C(NCCNCC(O)COc1ccc(O)cc1)N1CCOCC1.O=C(O)/C=C/C(=O)O (centres undefined) [XAMOTEROL FUMARATE]
[1]
  Population Apoptotic (%): 63% and 43%
  Population Fragmented Nuclei (%): 15% and 23%
  Population Healthy Nuclei (%): 67% and 53%
  Population Hoechst High Intensity Objects (%): 2% and 4%
  Population Mitochondria Different-Phenotype (%): 4% and 7%
  Population Mitotic Cells (%): 36% and 56%
  Population Normal (%): 97% and 95%
  Population Pyknosed Nuclei (%): 17% and 23%
  Population Tubulin-Different-Phenotype (%): 24% and 55%
  Total Cell Count: 114 and 167
[2]
  Population Apoptotic (%): 30% and 17%
  Population Fragmented Nuclei (%): 21% and 30%
  Population Healthy Nuclei (%): 64% and 49%
  Population Hoechst High Intensity Objects (%): 4% and 5%
  Population Membrane Permeable-Phenotype (%): 2% and 4%
  Population Mitochondria Different-Phenotype (%): 5% and 11%
  Population Mitotic Cells (%): 70% and 82%
  Population Normal (%): 95% and 94%
  Population Pyknosed Nuclei (%): 14% and 20%
  Population Tubulin-Different-Phenotype (%): 32% and 43%
  Total Cell Count: 143 and 154
[3]
  Population Apoptotic (%): 68% and 50%
  Population Fragmented Nuclei (%): 20% and 28%
  Population Healthy Nuclei (%): 63% and 52%
  Population Hoechst High Intensity Objects (%): 1% and 2%
  Population Mitochondria Different-Phenotype (%): 2% and 6%
  Population Mitotic Cells (%): 31% and 50%
  Population Normal (%): 98% and 97%
  Population Pyknosed Nuclei (%): 15% and 19%
  Population Tubulin-Different-Phenotype (%): 25% and 63%
  Total Cell Count: 121 and 149
[4]
  Population Apoptotic (%): 62% and 42%
  Population Fragmented Nuclei (%): 20% and 34%
  Population Healthy Nuclei (%): 67% and 54%
  Population Hoechst High Intensity Objects (%): 1%
  Population Membrane Permeable-Phenotype (%): 0% and 5%
  Population Mitochondria Different-Phenotype (%): 0% and 8%
  Population Mitotic Cells (%): 37% and 57%
  Population Normal (%): 98%
  Population Pyknosed Nuclei (%): 12% and 11%
  Population Tubulin-Different-Phenotype (%): 31% and 41%
  Total Cell Count: 135 and 172
[5]
  Population Apoptotic (%): 65% and 40%
  Population Fragmented Nuclei (%): 27% and 42%
  Population Healthy Nuclei (%): 57% and 46%
  Population Hoechst High Intensity Objects (%): 1% and 2%
  Population Membrane Permeable-Phenotype (%): 1% and 7%
  Population Mitochondria Different-Phenotype (%): 2% and 4%
  Population Mitotic Cells (%): 35% and 60%
  Population Normal (%): 98% and 97%
  Population Pyknosed Nuclei (%): 15% and 10%
  Total Cell Count: 131 and 140
[6]
  Population Apoptotic (%): 56% and 52%
  Population Fragmented Nuclei (%): 25% and 33%
  Population Healthy Nuclei (%): 62% and 54%
  Population Hoechst High Intensity Objects (%): 4% and 3%
  Population Membrane Permeable-Phenotype (%): 1% and 6%
  Population Mitochondria Different-Phenotype (%): 3% and 4%
  Population Mitotic Cells (%): 43% and 47%
  Population Normal (%): 95% and 96%
  Population Pyknosed Nuclei (%): 11%
  Population Tubulin-Different-Phenotype (%): 33% and 48%
  Total Cell Count: 144 and 157
